One test deals with T47D. The experiment in a line: Selectivity ratio of IC50 for progesterone receptor in human T47D cells to IC50 for glucocorticoid receptor in human A549 cells. Type of test: cell-based. Put shortly: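 Ratio calculated by dividing the IC50 from the T47D alkaline phosphatase assay by the IC50 from the A549 cell-based functional assay, with both measured in this work. It serves as an index of how well PR and GR antagonism are separated. Mifepristone was run alongside as the reference compound.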

A further test addresses T1, Glucocorticoid receptor (Homo sapiens, UniProt P04150).
T1 sequence (P04150 whole entry): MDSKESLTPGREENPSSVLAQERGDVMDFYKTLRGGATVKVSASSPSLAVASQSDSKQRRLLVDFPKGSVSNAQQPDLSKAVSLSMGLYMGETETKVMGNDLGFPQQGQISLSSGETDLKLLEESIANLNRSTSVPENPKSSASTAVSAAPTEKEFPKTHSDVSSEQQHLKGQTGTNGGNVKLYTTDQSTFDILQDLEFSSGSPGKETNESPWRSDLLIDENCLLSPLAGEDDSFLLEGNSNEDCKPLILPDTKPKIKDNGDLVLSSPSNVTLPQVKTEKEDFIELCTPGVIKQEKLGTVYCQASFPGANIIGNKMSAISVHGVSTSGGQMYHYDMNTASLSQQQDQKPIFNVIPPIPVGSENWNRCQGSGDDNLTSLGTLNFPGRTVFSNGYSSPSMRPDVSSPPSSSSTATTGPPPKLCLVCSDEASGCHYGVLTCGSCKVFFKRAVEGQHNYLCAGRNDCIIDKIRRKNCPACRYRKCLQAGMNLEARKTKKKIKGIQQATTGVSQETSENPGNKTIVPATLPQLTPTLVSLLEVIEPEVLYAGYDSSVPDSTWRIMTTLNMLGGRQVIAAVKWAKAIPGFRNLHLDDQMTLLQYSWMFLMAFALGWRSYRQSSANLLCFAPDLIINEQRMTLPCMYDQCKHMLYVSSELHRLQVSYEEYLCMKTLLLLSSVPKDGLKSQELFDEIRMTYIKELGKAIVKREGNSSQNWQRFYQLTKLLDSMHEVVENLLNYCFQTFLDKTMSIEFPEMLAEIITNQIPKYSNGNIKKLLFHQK
The experiment in a line: Antagonist activity at glucocorticoid receptor in human A549 cells assessed as inhibition of dexamethasone-induced transcription at GRE after 24 hrs by luciferase reporter gene assay. Type of test: functional, cell-based. Background: Reporter assays use an easily measured gene product as a stand-in for the process of interest.

In another test the target is T2, Progesterone receptor (Homo sapiens, UniProt P06401).
T2 sequence (P06401 whole entry): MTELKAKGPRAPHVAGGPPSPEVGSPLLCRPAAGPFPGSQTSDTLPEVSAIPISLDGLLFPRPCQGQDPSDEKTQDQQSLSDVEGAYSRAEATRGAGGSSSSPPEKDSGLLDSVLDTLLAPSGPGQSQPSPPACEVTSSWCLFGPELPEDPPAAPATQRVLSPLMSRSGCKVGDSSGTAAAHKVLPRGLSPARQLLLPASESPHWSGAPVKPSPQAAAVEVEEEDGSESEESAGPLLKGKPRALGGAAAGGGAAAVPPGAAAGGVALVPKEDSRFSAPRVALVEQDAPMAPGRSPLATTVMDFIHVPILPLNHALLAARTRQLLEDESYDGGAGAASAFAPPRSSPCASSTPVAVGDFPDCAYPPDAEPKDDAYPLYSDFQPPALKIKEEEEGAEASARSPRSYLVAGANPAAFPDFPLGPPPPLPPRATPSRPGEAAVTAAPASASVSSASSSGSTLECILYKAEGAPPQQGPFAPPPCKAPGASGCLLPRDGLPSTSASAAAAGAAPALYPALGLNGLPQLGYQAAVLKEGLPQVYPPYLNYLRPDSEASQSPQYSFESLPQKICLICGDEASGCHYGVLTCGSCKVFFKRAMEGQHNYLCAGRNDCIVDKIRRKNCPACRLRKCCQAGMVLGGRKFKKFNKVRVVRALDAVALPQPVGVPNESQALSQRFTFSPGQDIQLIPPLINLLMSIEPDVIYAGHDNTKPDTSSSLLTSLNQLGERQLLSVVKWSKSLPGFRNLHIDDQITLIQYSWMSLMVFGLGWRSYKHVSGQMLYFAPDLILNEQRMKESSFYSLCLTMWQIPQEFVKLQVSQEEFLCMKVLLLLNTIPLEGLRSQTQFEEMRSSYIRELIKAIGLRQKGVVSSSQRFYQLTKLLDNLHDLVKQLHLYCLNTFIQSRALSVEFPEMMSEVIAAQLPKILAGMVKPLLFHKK
The experiment in a line: Antagonist activity at progesterone receptor in human T47D cells assessed as inhibition of progesterone-induced alkaline phosphatase activity after 24 hrs by luminescence based assay. Type of test: functional, cell-based.

These results are taken from ChEMBL document CHEMBL1949497, “Synthesis and antihormonal properties of novel 11β-benzoxazole-substituted steroids” (Bioorg Med Chem Lett, 2012).

On to `CC#C[C@]1(O)CC[C@H]2[C@@H]3CCC4=CC(=O)CCC4=C3[C@@H](c3ccc4oc(CC)nc4c3)C[C@@]21C`, for which the Ratio IC50 with T47D was 5. Besides, the IC50 at Glucocorticoid receptor came out at 0.013 µM; on Progesterone receptor, 0.065 µM.
Turning to `CC#C[C@]1(NC=O)CC[C@H]2[C@@H]3CCC4=CC(=O)CCC4=C3[C@@H](c3ccc4ocnc4c3)C[C@@]21C`, the Ratio IC50 with T47D came to 0.7. In addition, the IC50 on Glucocorticoid receptor turned out to be 0.06 µM; at Progesterone receptor it was 0.041 µM.
On to `CC#C[C@]1(O)CC[C@H]2[C@@H]3CCC4=CC(=O)CCC4=C3[C@@H](c3ccc4ocnc4c3)C[C@@]21C`, for which the Ratio IC50 in the test on T47D came to 2.2. Also, the IC50 was 0.045 µM on Glucocorticoid receptor and 0.101 µM at Progesterone receptor.
Turning to `CC#C[C@]1(O)CC[C@H]2[C@@H]3CCC4=CC(=O)CCC4=C3[C@@H](c3ccc4oc(C(F)(F)F)nc4c3)C[C@@]21C`, in the test on T47D, the Ratio IC50 turned out to be 1.4. For the same compound, the IC50 on Glucocorticoid receptor stood at 0.061 µM; on Progesterone receptor it was 0.085 µM.
On to `CC#C[C@]1(O)CC[C@H]2[C@@H]3CCC4=CC(=O)CCC4=C3[C@@H](c3ccc4oc(C)nc4c3)C[C@@]21C`, for which, in the test on T47D, the Ratio IC50 was 1.5. The values for the IC50 on Glucocorticoid receptor and on Progesterone receptor were 0.023 µM and 0.035 µM, respectively.
Turning to `CC#C[C@]1(NC=O)CC[C@H]2[C@@H]3CCC4=CC(=O)CCC4=C3[C@@H](c3ccc4oc(C(F)(F)F)nc4c3)C[C@@]21C`, the Ratio IC50 with T47D was found to be 0.3. For the same compound, the IC50 on Glucocorticoid receptor is 0.142 µM; at Progesterone receptor, 0.046 µM.
Regarding `CC#C[C@]1(O)CC[C@H]2[C@@H]3CCC4=CC(=O)CCC4=C3[C@@H](c3ccc(N(C)C)cc3)C[C@@]21C`, the Ratio IC50 in the test with T47D turned out to be 0.9.

For orientation: IC50 means the point on the concentration scale where inhibition reaches its midpoint.
